The values that follow come from ChEMBL document CHEMBL3091458, “Design, synthesis, and biological evaluation of 1,2,4-triazole bearing 5-substituted biphenyl-2-sulfonamide derivatives as potential antihypertensive candidates” (Bioorg Med Chem, 2013).

The test system of series [1] is Rattus norvegicus. The series can be described thus: Toxicity in renal spontaneously hypertensive rat model assessed as reduction of heart rate at 20 mg/kg, po measured at 4 hrs by tail-cuff method relative to control. Type of series: organism-based. More on the design: dose 20 mg/kg, route oral. Conditions: in vivo. The procedure, abridged: (§1)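 Spontaneously hypertensive rats were dosed orally with the test agent at 20 mg/kg, with a saline-dosed control group. SAP, DAP, MAP and heart rate were recorded before dosing and at 1, 2, 4, 6 and 8 h after. Change was taken as the post-dose value minus the pre-dose value. Significance was judged against the control at p < 0.1 and p < 0.05.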

Series [2] has as its system Rattus norvegicus. The series can be described thus: Antihypertensive activity in renal spontaneously hypertensive rat model assessed as reduction of mean arterial pressure at 20 mg/kg, po measured at 4 hrs by tail-cuff method relative to control. Type of series: functional, Artery. In short, it runs like this: as §1
Series [3] concerns Rattus norvegicus. The series can be described thus: Antihypertensive activity in renal spontaneously hypertensive rat model assessed as reduction of mean arterial pressure at 20 mg/kg, po measured at 6 hrs by tail-cuff method relative to control. The series is classed as functional, Artery. In short, it runs like this: as §1
Series [4] has as its system Rattus norvegicus. In words: Toxicity in renal spontaneously hypertensive rat model assessed as reduction of heart rate at 20 mg/kg, po measured at 6 hrs by tail-cuff method relative to control. The series is classed as organism-based. Details: dose 20 mg/kg, route oral. Conditions: in vivo. The procedure, abridged: as §1
Series [5] has as its system Rattus norvegicus. The series can be described thus: Antihypertensive activity in renal spontaneously hypertensive rat model assessed as reduction of systolic arterial pressure at 20 mg/kg, po measured at 2 hrs by tail-cuff method relative to control. Type of series: functional, Artery. In short, it runs like this:
as §1

The subject of series [6] is Rattus norvegicus. In words: Antihypertensive activity in renal spontaneously hypertensive rat model assessed as reduction of mean arterial pressure at 20 mg/kg, po measured at 1 hr by tail-cuff method relative to control. The series is classed as functional, Artery. In short, it runs like this: as §1
Series [7] relates to Rattus norvegicus. The series can be described thus: Antihypertensive activity in renal spontaneously hypertensive rat model assessed as reduction of systolic arterial pressure at 20 mg/kg, po measured at 4 hrs by tail-cuff method relative to control. The series is classed as functional, Artery. In short, it runs like this:
as §1

Series [8] has as its system Rattus norvegicus. In words: Toxicity in renal spontaneously hypertensive rat model assessed as reduction of heart rate at 20 mg/kg, po measured at 1 hr by tail-cuff method relative to control. Type of series: organism-based. Details: dose 20 mg/kg, route oral. To be noted: in vivo. In short, it runs like this:
as §1

The subject of series [9] is Rattus norvegicus. The series can be described thus: Antihypertensive activity in renal spontaneously hypertensive rat model assessed as reduction of systolic arterial pressure at 20 mg/kg, po measured at 8 hrs by tail-cuff method relative to control. Type of series: functional, Artery. In short, it runs like this: as §1
The subject of series [10] is Rattus norvegicus. In words: Antihypertensive activity in renal spontaneously hypertensive rat model assessed as reduction of systolic arterial pressure at 20 mg/kg, po measured at 1 hr by tail-cuff method relative to control. Type of series: functional, Artery. The procedure, abridged:
as §1

The test system of series [11] is Rattus norvegicus. In words: Toxicity in renal spontaneously hypertensive rat model assessed as reduction of heart rate at 20 mg/kg, po measured at 2 hrs by tail-cuff method relative to control. Details: dose 20 mg/kg, route oral. The series is classed as organism-based. Conditions: in vivo. In short, it runs like this: as §1
A short description of series [12]: Displacement of [125I]-Ang-2 from AT2 receptor in porcine myometrial membranes after 1.5 hrs. The series is classed as cell membranes, Sus scrofa. In short, it runs like this:
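Membranes were made from porcine uteri (myometrium). AT1 binding was blocked by adding losartan. [125I]Ang II binding ran in 50 mM Tris-HCl pH 7.4 with 100 mM NaCl, 10 mM MgCl2, 1 mM EDTA, 0.025% bacitracin and 0.2% BSA, at 25 °C for 1.5 h. Bound ligand was caught on GF/C filters, washed with cold Tris and gamma-counted. IC50 was the concentration displacing 50% of specific binding. Run in triplicate.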
For orientation: Displacement assays read how much labelled ligand stays bound in the presence of the test substance.

The test system of series [13] is Rattus norvegicus. The series can be described thus: Antihypertensive activity in renal spontaneously hypertensive rat model assessed as reduction of diastolic arterial pressure at 20 mg/kg, po measured at 1 hr by tail-cuff method relative to control. The series is classed as functional, Artery. In short, it runs like this:
as §1

The subject of series [14] is Rattus norvegicus. The series can be described thus: Toxicity in renal spontaneously hypertensive rat model assessed as reduction of heart rate at 20 mg/kg, po measured at 8 hrs by tail-cuff method relative to control. Type of series: organism-based. Details: dose 20 mg/kg, route oral. Conditions: in vivo. In short, it runs like this:
as §1

Series [15] concerns Rattus norvegicus. The series can be described thus: Antihypertensive activity in renal spontaneously hypertensive rat model assessed as reduction of diastolic arterial pressure at 20 mg/kg, po measured at 6 hrs by tail-cuff method relative to control. Type of series: functional, Artery. In short, it runs like this:
as §1

Series [16] deals with Rattus norvegicus. The series can be described thus: Antihypertensive activity in renal spontaneously hypertensive rat model assessed as reduction of mean arterial pressure at 20 mg/kg, po measured at 8 hrs by tail-cuff method relative to control. The series is classed as functional, Artery. In short, it runs like this:
as §1

Series [17] relates to Rattus norvegicus. The series can be described thus: Antihypertensive activity in renal spontaneously hypertensive rat model assessed as reduction of diastolic arterial pressure at 20 mg/kg, po measured at 8 hrs by tail-cuff method relative to control. Type of series: functional, Artery. The procedure, abridged:
as §1

For series [18], the system named is Rattus norvegicus. In words: Antihypertensive activity in renal spontaneously hypertensive rat model assessed as reduction of mean arterial pressure at 20 mg/kg, po measured at 2 hrs by tail-cuff method relative to control. Type of series: functional, Artery. In short, it runs like this: as §1
For series [19], the system named is Rattus norvegicus. In words: Antihypertensive activity in renal spontaneously hypertensive rat model assessed as reduction of diastolic arterial pressure at 20 mg/kg, po measured at 4 hrs by tail-cuff method relative to control. Type of series: functional, Artery. The procedure, abridged:
as §1

The subject of series [20] is Rattus norvegicus. The series can be described thus: Antihypertensive activity in renal spontaneously hypertensive rat model assessed as reduction of diastolic arterial pressure at 20 mg/kg, po measured at 2 hrs by tail-cuff method relative to control. The series is classed as functional, Artery. The procedure, abridged: as §1
Series [21] has as its system Rattus norvegicus. In words: Antihypertensive activity in renal spontaneously hypertensive rat model assessed as reduction of systolic arterial pressure at 20 mg/kg, po measured at 6 hrs by tail-cuff method relative to control. The series is classed as functional, Artery. The procedure, abridged: as §1
The nature of series [22]: Displacement of [125I]-Ang-2 from AT1 receptor in rat liver membranes after 1.5 hrs. Type of series: cell membranes, Membrane.

On to `CCCCc1nc(Cl)c(CO)n1Cc1ccc(-c2ccccc2-c2nnn[nH]2)cc1` [LOSARTAN], for which the Activity is given as -10.57 bpm in [1]; -15.13 mmHg in series [2]; -19.12 mmHg in series [3]; -14.05 bpm in [4]; -5.21 mmHg in series [5]; -3.05 mmHg in [6]. In addition, the Activity in [7] is -15.55 mmHg; in [8], -2 bpm; in series [9], -14.02 mmHg; in series [10], -2.8 mmHg; in series [11], -7.1 bpm; in [13], -7.76 mmHg. Besides, the Activity is -13.2 bpm in [14]; -17.58 mmHg in [15]; -14.55 mmHg in series [16]; -13.09 mmHg in series [17]; -7.33 mmHg in [18]; -14.25 mmHg in [19]. Moreover, the values for the Activity in series [20] and in series [21] were -8.96 mmHg and -20.23 mmHg, respectively. For the same compound, the half-maximal inhibitory concentration (IC50) (in general, the concentration needed to halve the response being measured) in [12] is over 10000 nM; in series [22] it was 85 nM.
On to `CCOC(=O)NS(=O)(=O)c1ccc(CC(C)C)cc1-c1ccc(Cn2cncn2)cc1`, for which the values for the IC50 in series [12] and in series [22] were 10 nM and over 10000 nM, respectively.
As to `CCC(=O)NS(=O)(=O)c1ccc(CC(C)C)cc1-c1ccc(Cn2cncn2)cc1`, the IC50 is 68 nM in series [12] and over 10000 nM in [22].
With `CCCCOC(=O)NS(=O)(=O)c1ccc(CC(C)C)cc1-c1ccc(N)cc1`, the 50% inhibitory concentration (IC50) in series [12] and in series [22] was over 10000 nM in each case.
Consider `CCOC(=O)NS(=O)(=O)c1ccc(OC)cc1-c1ccc(Cn2cncn2)cc1`, for which the results for the IC50 in series [12] and in series [22] were 36 nM and over 10000 nM, respectively.
As for `CC(C)Cc1ccc(S(=O)(=O)NC(=O)OCc2ccccc2)c(-c2ccc(Cn3cncn3)cc2)c1`, the IC50 in series [12] and in [22] was over 10000 nM in each case.
With `COc1ccc(S(=O)(=O)NC(=O)OCc2ccccc2)c(-c2ccc(Cn3cncn3)cc2)c1`, the IC50 in series [12] and in [22] was over 10000 nM each time.
Regarding `Cc1ccc(S(=O)(=O)NC(=O)OC(C)(C)C)c(-c2ccc(Cn3cncn3)cc2)c1`, the IC50 is 289 nM in [12] and over 10000 nM in series [22].
Taken in the same sequence, the figures for `CCC(=O)NS(=O)(=O)c1ccc(OC)cc1-c1ccc(Cn2cncn2)cc1` were 184 nM and over 10000 nM.
Take `Cc1ccc(C(=O)NS(=O)(=O)c2ccc(CC(C)C)cc2-c2ccc(Cn3cncn3)cc2)cc1`: the IC50 in [12] and in series [22] was over 10000 nM in each case.
Consider `CCC(=O)NS(=O)(=O)c1ccc(C)cc1-c1ccc(Cn2cncn2)cc1`, for which the results for the IC50 in [12] and in [22] were 223 nM and over 10000 nM, respectively.
As to `CCCCOC(=O)NS(=O)(=O)c1ccc(OC)cc1-c1ccc(Cn2cncn2)cc1`, the Activity in series [1] is -13.45 bpm; in [2], -10.15 mmHg; in series [3], -17.08 mmHg; in series [4], -14.47 bpm; in [5], -4.26 mmHg; in series [6], -4.09 mmHg. Besides, the Activity in series [7] is -10.71 mmHg; in [8], 7.05 bpm; in [9], -10.1 mmHg; in series [10] it was -3.41 mmHg; in [11], -7.64 bpm; in [13], -4.21 mmHg. Also, the Activity in series [14] is given as -22.9 bpm; in series [15], -17.36 mmHg; in series [16], -12.19 mmHg; in series [17], -13.1 mmHg; in series [18], -5.62 mmHg; in [19], -10.32 mmHg. Also, the Activity in series [20] was -5.06 mmHg; in series [21], -18.94 mmHg. The half-inhibitory concentration (IC50) in series [12] was 5 nM; in series [22], over 10000 nM.
Turning to `CCCCC(=O)NS(=O)(=O)c1ccc(CC(C)C)cc1-c1ccc(Cn2cncn2)cc1`, the IC50 in series [12] is 31 nM; in series [22], over 10000 nM.
In the case of `CCCCOC(=O)NS(=O)(=O)c1sc(CC(C)C)cc1-c1ccc(Cn2ccnc2)cc1` [BULOXIBUTID], the 50% inhibitory concentration (IC50) in series [12] is 0.4 nM; in series [22], over 10000 nM.
